# Measured values taken from ChEMBL document CHEMBL3232844, “Synthesis and structure activity relationships of schweinfurthin indoles” (2014).
# Key:
# Format in all cases: functional
# BT-549 = assay: Cytotoxicity against human BT549 cells
# Outline: (§1)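 Tested in a 60-cell-line human tumor panel screen; the read-out is growth inhibition, reported as GI50 for each cell line.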
# NCI-H23 = assay: Cytotoxicity against human NCI-H23 cells; outline: as §1
# NCI-H226 = assay: Cytotoxicity against human NCI-H226 cells; outline: as §1
# PC-3 = assay: Cytotoxicity against human PC3 cells; outline: as §1
# [1] = Cytotoxicity against human UO31 cells
# Outline: (§2)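 Cell line run as part of the 60-cell-line screening panel; growth inhibition was reported as a GI50 for each line.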
# U-251 = assay: Cytotoxicity against human U251 cells; outline: as §2
# HT-29 = assay: Cytotoxicity against human HT-29 cells; outline: as §1
# NCI-H322M = assay: Cytotoxicity against human NCI-H322M cells; outline: as §1
# T47D = assay: Cytotoxicity against human T47D cells; outline: as §2
# SN12C = assay: Cytotoxicity against human SN12C cells; outline: as §1
# [2] = Cytotoxicity against human OVCAR4 cells; outline: as §1
# A549 = assay: Cytotoxicity against human A549 cells; outline: as §1
# SK-MEL-5 = assay: Cytotoxicity against human SK-MEL-5 cells; outline: as §1
# SF-295 = assay: Cytotoxicity against human SF295 cells; outline: as §1
# LOX IMVI = assay: Cytotoxicity against human LOXIMVI cells; outline: as §1
# 786-0 = assay: Cytotoxicity against human 786-0 cells; outline: as §1
# K562 = assay: Cytotoxicity against human K562 cells; outline: as §1
# [3] = Cytotoxicity against human OVCAR3 cells; outline: as §1
# [4] = Cytotoxicity against human UACC62 cells; outline: as §2
# MDA-MB-468 = assay: Cytotoxicity against human MDA-MB-468 cells; outline: as §1
# COLO 205 = assay: Cytotoxicity against human COLO205 cells; outline: as §1
# MDA-MB-231 = assay: Cytotoxicity against human MDA-MB-231 cells; outline: as §1
# [5] = read-out: pLC50 (the source's name) (converted)
smiles,measurement,setting,value
COc1cc(/C=C/c2cc(OC)c3c(C/C=C(\C)CCC=C(C)C)c[nH]c3c2)cc2c1O[C@]1(C)CC[C@@H](O)C(C)(C)[C@H]1C2,GI50,BT-549,0.589 µM
same,CC50,BT-549; [5],64.6 µM
same,TGI,BT-549; read-out: pTGI (converted),17.8 µM
same,GI50,NCI-H23,2.34 µM
same,CC50,NCI-H23; [5],66.1 µM
same,TGI,NCI-H23; read-out: pTGI (converted),16.6 µM
same,GI50,NCI-H226,8.32 µM
same,CC50,NCI-H226; [5],61.7 µM
same,TGI,NCI-H226; read-out: pTGI (converted),24.5 µM
same,GI50,PC-3,0.447 µM
same,LC50,PC-3,> 100 µM
same,TGI,PC-3; read-out: pTGI (converted),17.8 µM
same,GI50,[1]; UO-31,0.631 µM
same,LC50,[1]; UO-31,> 100 µM
same,TGI,"[1]; UO-31, read-out: pTGI (converted)",14.1 µM
same,GI50,U-251,0.759 µM
same,CC50,U-251; [5],39.8 µM
same,TGI,U-251; read-out: pTGI (converted),12.9 µM
same,GI50,HT-29,0.447 µM
same,CC50,HT-29; [5],> 100 µM
same,TGI,HT-29; read-out: pTGI (converted),2.75 µM
same,GI50,NCI-H322M,19.1 µM
same,CC50,NCI-H322M; [5],> 100 µM
same,TGI,NCI-H322M; read-out: pTGI (converted),> 100 µM
same,GI50,T47D,7.24 µM
same,CC50,T47D; [5],> 100 µM
same,TGI,T47D; read-out: pTGI (converted),34.7 µM
same,GI50,SN12C,6.76 µM
same,LC50,SN12C,63.1 µM
same,TGI,SN12C; read-out: pTGI (converted),23.4 µM
same,GI50,[2]; OVCAR-4,2.57 µM
same,CC50,"[2]; OVCAR-4, read-out: pLC50 (the source's name) (converted)",> 100 µM
same,TGI,"[2]; OVCAR-4, read-out: pTGI (converted)",70.8 µM
same,GI50,A549,1.66 µM
same,CC50,A549; [5],> 100 µM
same,TGI,A549; read-out: pTGI (converted),36.3 µM
same,GI50,SK-MEL-5,0.525 µM
same,CC50,SK-MEL-5; [5],4.37 µM
same,TGI,SK-MEL-5; read-out: pTGI (converted),1.86 µM
same,GI50,SF-295; read-out: GI50,0.2 µM
same,GI50,SF-295; read-out: pGI50 (converted),0.204 µM
same,TGI,SF-295; read-out: pTGI (converted),0.575 µM
same,GI50,LOX IMVI,1 µM
same,CC50,LOX IMVI; [5],7.59 µM
same,TGI,LOX IMVI; read-out: pTGI (converted),2.75 µM
same,GI50,786-0,0.195 µM
same,LC50 (concentration killing 50% of cells),786-0,56.2 µM
same,TGI,786-0; read-out: pTGI (converted),1.86 µM
same,GI50,K562,0.427 µM
same,CC50,K562; [5],> 100 µM
same,TGI,K562; read-out: pTGI (converted),3.89 µM
same,GI50,[3]; OVCAR-3,5.5 µM
same,CC50,"[3]; OVCAR-3, read-out: pLC50 (the source's name) (converted)",47.9 µM
same,TGI,"[3]; OVCAR-3, read-out: pTGI (converted)",20 µM
same,GI50,[4]; UACC-62,0.309 µM
same,CC50,"[4]; UACC-62, read-out: pLC50 (the source's name) (converted)",7.76 µM
same,TGI,"[4]; UACC-62, read-out: pTGI (converted)",1.48 µM
same,GI50,MDA-MB-468,1.32 µM
same,LC50,MDA-MB-468,33.1 µM
same,TGI,MDA-MB-468; read-out: pTGI (converted),8.51 µM
same,GI50,COLO 205,1.02 µM
same,CC50,COLO 205; [5],6.03 µM
same,TGI,COLO 205; read-out: pTGI (converted),2.45 µM
same,GI50,MDA-MB-231,1.41 µM
